How the values were obtained:
[1] = biological target: Tyrosine-protein kinase ABL1 (Homo sapiens) (UniProt P00519); assay: Inhibition of recombinant GST/His-tagged human Abl (118 to 535 residues) at 1 uM by FRET assay relative to control
How it was run: (§1)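 Single-point screen at 1 μM compound in a 220-kinase panel run by Life Technologies (SelectScreen). Z′-LYTE format: phosphorylation of a labeled peptide substrate read by FRET. Values are reported as percent inhibition.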

[2] = biological target: Beta-2 adrenergic receptor (Homo sapiens) (UniProt P07550); assay: Binding affinity to recombinant human beta2 adrenergic receptor at 10 uM relative to control
How it was run: (§2)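 Broad radioligand-binding and enzyme screening panel covering 42 targets (biogenic amine and neuropeptide receptors, ion channels, neurotransmitter transporters, acetylcholinesterase). Single test concentration of 10 μM. Results expressed as binding relative to control, with a hit defined as >50% of control.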

[3] = biological target: Peroxisome proliferator-activated receptor alpha (Homo sapiens) (UniProt Q07869); assay: Binding affinity to recombinant human PPARalpha at 10 uM relative to control; how it was run: as §2
[4] = biological target: Interleukin-1 receptor-associated kinase 1 (Homo sapiens) (UniProt P51617); assay: Inhibition of recombinant GST-tagged human IRAK1 (194 to 712 residues) expressed in baculovirus expression system at 1 uM by FRET relative to control; how it was run: as §1
[5] = biological target: cGMP-dependent protein kinase 1 (Homo sapiens) (UniProt Q13976); assay: Inhibition of PKG1alpha (unknown origin) at 1 uM by FRET assay relative to control
[6] = biological target: Vascular endothelial growth factor receptor 2 (Homo sapiens) (UniProt P35968); assay: Inhibition of recombinant His-tagged human KDR cytoplasmic domain (789 to 1356 residues) expressed in baculovirus expression system at 1 uM by FRET assay relative to control; how it was run: as §1
[7] = biological target: Ribosomal protein S6 kinase alpha-2 (Homo sapiens) (UniProt Q15349); assay: Inhibition of recombinant full length GST-tagged human RSK3 expressed in insect cells at 1 uM by FRET assay relative to control
How it was run: (§3)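 Single-concentration screen at 1 μM in Life Technologies SelectScreen, across a 220-kinase panel. Z′-LYTE format measures phosphorylation of a labeled peptide by FRET. Results are reported as percent inhibition.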

[8] = biological target: Myosin light chain kinase, smooth muscle (Homo sapiens) (UniProt Q15746); assay: Inhibition of recombinant human full length N-terminal GST-tagged smMLCK catalytic domain expressed in baculovirus expression system at 1 uM by FRET assay relative to control
[9] = biological target: Myotonin-protein kinase (Homo sapiens) (UniProt Q09013); assay: Inhibition of full length recombinant human DMPK expressed in baculovirus expression system at 1 uM by FRET assay relative to control
[10] = biological target: Bone morphogenetic protein receptor type-1A (Homo sapiens) (UniProt P36894); assay: Inhibition of recombinant full length N-terminal GST-tagged human BMPR1A catalytic domain expressed in insect cells at 1 uM by FRET assay relative to control
[11] = species: Homo sapiens; assay: Binding affinity to L-type calcium channel dihydropyridine binding site (unknown origin) receptor at 10 uM relative to control; how it was run: as §2
[12] = biological target: RAC-alpha serine/threonine-protein kinase (Homo sapiens) (UniProt P31749); assay: Inhibition of recombinant full length His-tagged human AKT1 expressed in baculovirus expression system at 1 uM by FRET assay relative to control
[13] = biological target: Maternal embryonic leucine zipper kinase (Homo sapiens) (UniProt Q14680); assay: Inhibition of recombinant GST-tagged human MELK expressed in baculovirus expression system at 1 uM by FRET assay relative to control; how it was run: as §1
[14] = biological target: Tyrosine-protein kinase receptor TYRO3 (Homo sapiens) (UniProt Q06418); assay: Inhibition of recombinant full length GST-tagged human Rse cytoplasmic domain (451 to 890 residues) expressed in baculovirus expression system at 1 uM by FRET assay relative to control; how it was run: as §3
[15] = biological target: NUAK family SNF1-like kinase 1 (Homo sapiens) (UniProt O60285); assay: Inhibition of recombinant full length His-tagged human ARK5 expressed in baculovirus expression system at 1 uM by FRET assay relative to control
[16] = biological target: Activin receptor type-2B (Homo sapiens) (UniProt Q13705); assay: Inhibition of recombinant GST-tagged human ACVR2B catalytic domain (185 to 488 residues) expressed in baculovirus expression system at 1 uM by FRET assay relative to control
[17] = biological target: G protein-coupled receptor kinase 5 (Homo sapiens) (UniProt P34947); assay: Inhibition of recombinant full length GST-tagged human GRK5 expressed in baculovirus expression system at 1 uM by FRET relative to control; how it was run: as §3
[18] = biological target: Mast/stem cell growth factor receptor Kit (Homo sapiens) (UniProt P10721); assay: Inhibition of recombinant GST/His-tagged human KIT cytoplasmic domain (544 to 976 residues) at 1 uM by FRET assay relative to control; how it was run: as §1
[19] = biological target: Death-associated protein kinase 1 (Homo sapiens) (UniProt P53355); assay: Inhibition of recombinant N-terminal GST-tagged human DAPK1 (1 to 363 residues) expressed in baculovirus expression system at 1 uM by FRET assay relative to control; how it was run: as §3
[20] = biological target: D(2) dopamine receptor (Homo sapiens) (UniProt P14416); assay: Binding affinity to recombinant human D2 short dopamine receptor at 10 uM relative to control; how it was run: as §2
[21] = biological target: Serine/threonine-protein kinase PLK1 (Homo sapiens) (UniProt P53350); assay: Inhibition of full length recombinant His-tagged human PLK1 expressed in baculovirus expression system at 1 uM by FRET assay relative to control
[22] = biological target: Epidermal growth factor receptor (Homo sapiens) (UniProt P00533); assay: Inhibition of recombinant GST-tagged human EGFR cytoplasmic domain (668 to 1210 residues) expressed in baculovirus expression system at 1 uM by FRET assay relative to control
How it was run: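 Part of a 220-kinase panel run at a single concentration of 1 μM. Z′-LYTE format: phosphorylation of a labelled peptide read by FRET. Values reported as percent inhibition.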

[23] = biological target: Adenosine receptor A1 (Homo sapiens) (UniProt P30542); assay: Binding affinity to recombinant human A1 adenosine receptor at 10 uM relative to control; how it was run: as §2
[24] = biological target: SRSF protein kinase 1 (Homo sapiens) (UniProt Q96SB4); assay: Inhibition of recombinant full length His-tagged human SRPK1 expressed in baculovirus expression system at 1 uM by FRET assay relative to control
[25] = biological target: Serine/threonine-protein kinase Sgk3 (Homo sapiens) (UniProt Q96BR1); assay: Inhibition of recombinant full length GST-tagged human SGK3 catalytic domain (87 to 496 residues) expressed in baculovirus expression system at 1 uM by FRET assay relative to control; how it was run: as §3
[26] = biological target: Insulin receptor (Homo sapiens) (UniProt P06213); assay: Inhibition of recombinant His-tagged human InsR (1011 to 1382 residues) expressed in baculovirus expression system at 1 uM by FRET relative to control; how it was run: as §1
[27] = biological target: Aurora kinase B (Homo sapiens) (UniProt Q96GD4); assay: Inhibition of recombinant full length His-tagged human Aurora B expressed in baculovirus expression system at 1 uM by FRET assay relative to control
Aurora kinase B (Homo sapiens), sequence (Q96GD4 whole entry): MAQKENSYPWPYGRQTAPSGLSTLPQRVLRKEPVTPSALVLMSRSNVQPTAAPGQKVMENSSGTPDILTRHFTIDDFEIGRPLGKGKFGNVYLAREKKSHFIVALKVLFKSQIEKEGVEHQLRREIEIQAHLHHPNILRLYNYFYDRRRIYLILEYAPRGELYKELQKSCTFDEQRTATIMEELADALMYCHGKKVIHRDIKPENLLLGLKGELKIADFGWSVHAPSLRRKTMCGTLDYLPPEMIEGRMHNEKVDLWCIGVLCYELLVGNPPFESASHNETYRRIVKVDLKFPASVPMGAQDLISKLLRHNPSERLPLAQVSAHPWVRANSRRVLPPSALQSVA

Maternal embryonic leucine zipper kinase (Homo sapiens), sequence (Q14680 whole entry, looked up, the tested form may be a part): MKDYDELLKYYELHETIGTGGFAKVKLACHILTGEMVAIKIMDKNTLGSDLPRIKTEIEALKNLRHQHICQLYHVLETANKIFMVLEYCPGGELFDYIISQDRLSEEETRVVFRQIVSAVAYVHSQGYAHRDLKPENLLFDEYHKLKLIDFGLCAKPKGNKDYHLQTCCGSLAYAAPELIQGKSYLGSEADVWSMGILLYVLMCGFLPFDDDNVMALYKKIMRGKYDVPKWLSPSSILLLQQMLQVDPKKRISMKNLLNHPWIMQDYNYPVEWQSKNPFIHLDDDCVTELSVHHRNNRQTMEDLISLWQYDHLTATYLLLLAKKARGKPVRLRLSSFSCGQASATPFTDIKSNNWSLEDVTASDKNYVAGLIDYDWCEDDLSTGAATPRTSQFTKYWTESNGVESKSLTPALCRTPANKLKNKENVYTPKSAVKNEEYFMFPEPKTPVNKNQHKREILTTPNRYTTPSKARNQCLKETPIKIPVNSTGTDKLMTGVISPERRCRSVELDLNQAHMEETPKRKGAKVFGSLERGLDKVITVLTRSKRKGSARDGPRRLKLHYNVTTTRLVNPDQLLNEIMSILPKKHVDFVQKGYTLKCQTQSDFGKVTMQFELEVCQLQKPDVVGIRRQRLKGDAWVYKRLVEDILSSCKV
Adenosine receptor A1 (Homo sapiens), sequence (P30542 whole entry): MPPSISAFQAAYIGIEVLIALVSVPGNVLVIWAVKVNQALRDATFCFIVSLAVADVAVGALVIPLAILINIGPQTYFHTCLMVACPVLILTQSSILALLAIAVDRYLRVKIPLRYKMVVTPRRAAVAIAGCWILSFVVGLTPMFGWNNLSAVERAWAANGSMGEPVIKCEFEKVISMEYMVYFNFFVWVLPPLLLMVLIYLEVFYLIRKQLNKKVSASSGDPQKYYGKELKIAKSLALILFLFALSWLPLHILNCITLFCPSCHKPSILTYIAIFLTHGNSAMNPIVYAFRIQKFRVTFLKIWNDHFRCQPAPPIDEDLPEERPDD
D(2) dopamine receptor (Homo sapiens), sequence (P14416 whole entry): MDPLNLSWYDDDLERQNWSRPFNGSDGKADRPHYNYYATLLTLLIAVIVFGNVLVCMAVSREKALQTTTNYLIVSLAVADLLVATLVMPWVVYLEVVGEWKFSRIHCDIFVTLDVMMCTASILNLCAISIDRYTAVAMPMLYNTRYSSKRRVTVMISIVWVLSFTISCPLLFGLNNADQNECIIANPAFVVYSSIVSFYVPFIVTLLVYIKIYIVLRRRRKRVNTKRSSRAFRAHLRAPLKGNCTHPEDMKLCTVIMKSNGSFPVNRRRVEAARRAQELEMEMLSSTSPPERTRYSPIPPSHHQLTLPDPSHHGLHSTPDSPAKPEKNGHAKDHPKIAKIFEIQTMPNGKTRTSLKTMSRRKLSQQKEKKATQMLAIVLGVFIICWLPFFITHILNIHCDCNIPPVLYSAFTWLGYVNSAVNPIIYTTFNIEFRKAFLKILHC
Epidermal growth factor receptor (Homo sapiens), sequence (P00533 whole entry, the tested form may be a part): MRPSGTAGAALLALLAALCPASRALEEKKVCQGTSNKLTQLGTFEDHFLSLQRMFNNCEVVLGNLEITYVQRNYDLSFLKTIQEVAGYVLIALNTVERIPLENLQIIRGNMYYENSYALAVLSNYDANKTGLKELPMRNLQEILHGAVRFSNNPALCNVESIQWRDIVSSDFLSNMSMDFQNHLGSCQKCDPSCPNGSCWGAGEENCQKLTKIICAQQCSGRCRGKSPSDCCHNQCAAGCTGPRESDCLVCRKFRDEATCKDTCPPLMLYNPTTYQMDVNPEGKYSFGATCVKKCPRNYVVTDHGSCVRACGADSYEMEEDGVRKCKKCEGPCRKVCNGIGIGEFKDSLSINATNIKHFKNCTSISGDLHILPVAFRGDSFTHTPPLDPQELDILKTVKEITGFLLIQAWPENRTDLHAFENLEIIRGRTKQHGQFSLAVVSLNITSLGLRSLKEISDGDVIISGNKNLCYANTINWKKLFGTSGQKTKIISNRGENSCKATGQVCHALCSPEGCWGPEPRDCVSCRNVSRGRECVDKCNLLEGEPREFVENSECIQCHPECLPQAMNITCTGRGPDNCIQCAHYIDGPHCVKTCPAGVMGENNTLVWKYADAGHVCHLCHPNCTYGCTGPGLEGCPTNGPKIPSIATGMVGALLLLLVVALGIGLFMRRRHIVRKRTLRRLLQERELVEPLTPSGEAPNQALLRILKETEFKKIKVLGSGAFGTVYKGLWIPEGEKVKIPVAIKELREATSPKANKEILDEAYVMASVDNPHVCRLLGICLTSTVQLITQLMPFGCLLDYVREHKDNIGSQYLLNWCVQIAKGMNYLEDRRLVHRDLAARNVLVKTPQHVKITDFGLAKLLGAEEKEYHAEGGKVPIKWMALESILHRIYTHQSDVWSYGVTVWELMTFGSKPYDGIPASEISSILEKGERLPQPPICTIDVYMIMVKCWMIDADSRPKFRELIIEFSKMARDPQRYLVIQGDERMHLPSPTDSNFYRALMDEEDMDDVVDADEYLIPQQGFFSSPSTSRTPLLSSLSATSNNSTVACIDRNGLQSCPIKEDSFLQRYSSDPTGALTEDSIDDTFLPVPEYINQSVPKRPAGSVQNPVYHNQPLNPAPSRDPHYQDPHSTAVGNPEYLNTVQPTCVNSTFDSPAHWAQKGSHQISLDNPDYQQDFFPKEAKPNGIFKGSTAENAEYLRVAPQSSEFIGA
Myotonin-protein kinase (Homo sapiens), sequence (Q09013 whole entry, the tested form may be a part): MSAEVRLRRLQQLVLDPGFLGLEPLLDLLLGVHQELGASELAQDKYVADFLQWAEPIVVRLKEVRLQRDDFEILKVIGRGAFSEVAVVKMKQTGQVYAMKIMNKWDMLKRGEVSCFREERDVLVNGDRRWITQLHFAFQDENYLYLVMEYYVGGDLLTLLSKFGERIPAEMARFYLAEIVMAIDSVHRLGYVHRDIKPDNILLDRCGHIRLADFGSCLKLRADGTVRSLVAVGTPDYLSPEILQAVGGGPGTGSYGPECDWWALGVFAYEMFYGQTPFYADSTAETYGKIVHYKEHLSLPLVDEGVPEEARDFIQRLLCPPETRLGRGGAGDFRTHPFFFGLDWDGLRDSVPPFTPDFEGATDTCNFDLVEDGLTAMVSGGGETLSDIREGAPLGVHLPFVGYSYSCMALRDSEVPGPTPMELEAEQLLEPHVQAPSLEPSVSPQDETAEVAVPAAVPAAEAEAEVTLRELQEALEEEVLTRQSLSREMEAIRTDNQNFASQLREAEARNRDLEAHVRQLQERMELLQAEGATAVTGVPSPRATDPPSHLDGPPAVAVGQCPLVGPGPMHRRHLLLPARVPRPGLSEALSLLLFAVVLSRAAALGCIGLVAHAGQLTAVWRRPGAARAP
Peroxisome proliferator-activated receptor alpha (Homo sapiens), sequence (Q07869 whole entry, the tested form may be a part): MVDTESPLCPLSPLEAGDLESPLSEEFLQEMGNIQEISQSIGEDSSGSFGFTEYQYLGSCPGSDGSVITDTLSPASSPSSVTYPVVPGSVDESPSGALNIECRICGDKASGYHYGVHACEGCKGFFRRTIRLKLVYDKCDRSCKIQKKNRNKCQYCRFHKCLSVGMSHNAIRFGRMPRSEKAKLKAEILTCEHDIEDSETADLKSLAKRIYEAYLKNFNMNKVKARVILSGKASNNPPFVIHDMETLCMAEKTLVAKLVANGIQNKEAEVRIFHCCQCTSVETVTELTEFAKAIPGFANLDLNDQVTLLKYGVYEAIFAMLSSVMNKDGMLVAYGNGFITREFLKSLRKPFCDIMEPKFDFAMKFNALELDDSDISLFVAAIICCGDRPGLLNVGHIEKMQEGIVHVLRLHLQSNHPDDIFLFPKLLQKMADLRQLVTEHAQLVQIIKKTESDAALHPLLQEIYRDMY
NUAK family SNF1-like kinase 1 (Homo sapiens), sequence (O60285 whole entry, the tested form may be a part): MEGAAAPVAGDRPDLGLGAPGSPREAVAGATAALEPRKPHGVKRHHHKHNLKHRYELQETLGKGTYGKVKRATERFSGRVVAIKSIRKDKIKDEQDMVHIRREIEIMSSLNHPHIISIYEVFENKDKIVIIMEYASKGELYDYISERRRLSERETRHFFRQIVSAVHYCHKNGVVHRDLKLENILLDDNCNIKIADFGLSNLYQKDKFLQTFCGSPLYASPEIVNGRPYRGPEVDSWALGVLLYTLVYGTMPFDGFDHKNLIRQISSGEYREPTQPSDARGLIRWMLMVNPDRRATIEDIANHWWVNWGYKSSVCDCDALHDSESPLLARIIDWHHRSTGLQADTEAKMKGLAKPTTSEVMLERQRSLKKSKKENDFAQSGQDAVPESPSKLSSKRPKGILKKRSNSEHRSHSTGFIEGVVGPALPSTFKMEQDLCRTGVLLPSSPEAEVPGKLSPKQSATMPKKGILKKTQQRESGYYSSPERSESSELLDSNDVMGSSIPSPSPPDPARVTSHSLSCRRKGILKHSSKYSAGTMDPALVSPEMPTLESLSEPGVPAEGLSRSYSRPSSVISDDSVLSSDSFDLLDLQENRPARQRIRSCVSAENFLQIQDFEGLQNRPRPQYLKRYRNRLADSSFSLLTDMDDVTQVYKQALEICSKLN

| SMILES | inhibition [1] | Activity [2] | Activity [3] | inhibition [4] | inhibition [5] | inhibition [6] | inhibition [7] | inhibition [8] | inhibition [9] | inhibition [10] | Activity [11] | inhibition [12] | inhibition [13] | inhibition [14] | inhibition [15] | inhibition [16] | inhibition [17] | inhibition [18] | inhibition [19] | Activity [20] | other results |
| --- | --- | --- | --- | --- | --- | --- | --- | --- | --- | --- | --- | --- | --- | --- | --- | --- | --- | --- | --- | --- | --- |
| CC(C)n1nc(-c2cnc(N)c(OC(F)(F)F)c2)cc1[C@H]1[C@@H]2CN(C3COC3)C[C@@H]21 | 10.9% | > 50% | > 50% | 8% | 0.1% | 10.6% | 3.6% | 19.6% | 39.1% | -2.3% | > 50% | 1.7% | 30.4% | 11.2% | 30.1% | -0.8% | -1.3% | 23.9% | -5.1% | > 50% | inhibition [21]: 5%; inhibition [22]: -2%; Activity [23]: > 50%; inhibition [24]: 1%; inhibition [25]: 6.1%; inhibition [26]: 16.6%; inhibition [27]: 14.4% |
| Nc1ncc(-c2cc([C@H]3[C@@H]4CN(C5COC5)C[C@@H]43)n(CC3CC3)n2)cc1C(F)(F)F | 14.9% | > 50% | > 50% | -6.1% | -1.1% | 35% | 3.5% | 11.7% | 58.5% | 1.5% | > 50% | -0.4% | 12.6% | 11.3% | 29.1% | -2.1% | -8.1% | 6.5% | 14% | > 50% | inhibition [21]: -0.4%; inhibition [22]: -1.1%; Activity [23]: > 50%; inhibition [24]: -1.7%; inhibition [25]: -0.1%; inhibition [26]: 11.9%; inhibition [27]: 7.4% |

— ChEMBL document CHEMBL4118097, “Selective Inhibitors of Dual Leucine Zipper Kinase (DLK, MAP3K12) with Activity in a Model of Alzheimer's Disease” (J Med Chem, 2017)
